From ChEMBL document CHEMBL5357032, “In Vitro Antimalarial Activity of Trichothecenes against Liver and Blood Stages of Plasmodium Species” (J Nat Prod, 2024) come the findings set out here.

Molecules are shown by their SMILES.

Series [1] concerns Plasmodium vivax. Put plainly: Antimalarial activity against liver stage Plasmodium vivax schizont infected in human hepatocytes preincubated for 5 to 10 days followed by compound addition and measured after 12 days post infection by immunofluorescence staining based assay. It is filed as functional, organism-based. Particulars: hepatocyte. An outline of the steps: (§1)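 Primary human hepatocytes seeded at 18 000 per collagen-coated well. Two days later, infected with sporozoites from mosquitoes fed P. vivax patient blood (Cambodia) 18 days earlier; a different isolate was used per experiment. Radical-cure mode: treated days 5–7 post-infection. Day 12: fixed, anti-PvUIS4 immunofluorescence, high-content imaging. Nigericin and 0.1% DMSO controls. Duplicate wells; two independent experiments.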

Series [2] is described as follows: Cytotoxicity against human HepG2 cells incubated for 72 hrs by Hoechst 33342 staining based assay. It is filed as toxicity, cell-based. An outline of the steps:
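HepG2 cells, 2000 per collagen-coated well, treated the following day by pin transfer from a 12-point 1:3 dilution series (1000× DMSO stocks). Puromycin positive control; 0.1% v/v DMSO negative. After 72 h: fixed, Hoechst 33342 nuclear stain, high-content imaging. CC50 fitted per run from duplicate wells; three independent experiments.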

A short description of series [3]: Selectivity index, ratio of CC50 for human HepG2 cells to EC50 for asexual blood stage Plasmodium falciparum W2. It counts as toxicity. Particulars: read-out: Ratio CC50/EC50.
Series [4] is described as follows: Cytotoxicity against human primary hepatocytes. It counts as toxicity, cell-based, Hepatocyte. In outline:
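Host primary human hepatocytes (18 000 per collagen-coated well) in the P. vivax liver-stage radical-cure cultures. Compound given days 5–7 post-infection from a 12-point 1:3 dilution series; fixed at day 12 and imaged by high-content imaging. 0.1% DMSO negative control. CC50 fitted per run from duplicate wells; two independent experiments.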

Series [5] is described as follows: Selectivity index, ratio of CC50 for primary human hepatocytes to EC50 for liver stage Plasmodium vivax hypnozoite infected in human hepatocytes. It counts as toxicity, cell-based. Particulars: read-out: Ratio CC50/EC50.
Series [6] has as its system Plasmodium vivax. Put plainly: Antimalarial activity against liver stage Plasmodium vivax hypnozoite infected in human hepatocytes preincubated for 5 to 10 days followed by compound addition and measured after 12 days post infection by immunofluorescence staining based assay. It is filed as functional, organism-based. The conditions noted are these: hepatocyte. In outline: as §1

Another series has as its system Plasmodium falciparum. As to the kind of experiment: Antimalarial activity against asexual blood stage Plasmodium falciparum W2 incubated for 72 hrs by Hoechst 33342 staining based assay. It counts as functional, organism-based. In outline:
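P. falciparum W2 ring stages plated at 2% parasitemia and 0.75% hematocrit. Cells allowed to settle, then dosed by pin transfer from a 12-point 1:3 dilution series made from 1000× DMSO stocks. Artemisinin was the positive control and 0.1% v/v DMSO the negative. After 72 h: fixed, Hoechst 33342 DNA stain, high-content imaging. EC50 fitted per run from duplicate wells; three independent experiments.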

Series [7] can be described thus: Selectivity index, ratio of CC50 for primary human hepatocytes to EC50 for liver stage Plasmodium vivax schizont infected in human hepatocytes. It counts as toxicity, cell-based. The conditions noted are these: read-out: Ratio CC50/EC50.

As usually defined, the EC50 is the midpoint of the concentration-response curve. For orientation: pEC50 means the EC50 on a negative log10 scale, so that one unit is a factor of ten. Lower therefore signals a high EC50. With `CC1=CC[C@@]23COC(=O)[C@@H](O)[C@H](C)CCOC(=O)/C=C/C=C\C(=O)O[C@@H]4C[C@@H](O[C@@H]2C1)[C@@]1(CO1)[C@]43C`, the EC50 in the series with Plasmodium vivax [1] came out at 0.00407 µM; in the series on Plasmodium vivax [6], 0.0309 µM; in the series on Plasmodium falciparum, 0.00045 µM. The negative-log EC50 (pEC50) in the series on Plasmodium vivax [1] was determined as 8.39; with Plasmodium vivax [6], 7.51; with Plasmodium falciparum it was 9.35. Besides, the CC50 at 72 h in series [2] (read-out: CC50) and in series [2] (read-out: pCC50 (converted)) was 0.00355 µM in each case. In addition, the selectivity ratio in series [3] turned out to be 7.95; in series [5] it was 10.1; in series [7], 77.7. The CC50 in series [4] (read-out: CC50) and in series [4] (read-out: pCC50 (converted)) was 0.316 µM each time.

For `CC1=C[C@H]2O[C@@H]3C[C@@H](O)[C@](C)([C@@]2(CO)CC1)[C@@]31CO1`, the EC50 in the series on Plasmodium vivax [1] is above 10 µM; in the series on Plasmodium vivax [6] it was above 3.31 µM; in the series with Plasmodium falciparum it was above 4.37 µM. In addition, the pEC50 in the series with Plasmodium vivax [1] was below 5; in the series on Plasmodium vivax [6] it was below 5.48; in the series with Plasmodium falciparum, below 5.36.

`CC(=O)OC[C@]12CCC(C)=C[C@H]1O[C@@H]1[C@H](O)[C@@H](OC(C)=O)[C@@]2(C)[C@]12CO2` (single isomer, unassigned): the negative-log EC50 (pEC50) with Plasmodium vivax [1] is listed as 7.87; in the series on Plasmodium vivax [6], 7.44; in the series with Plasmodium falciparum, 8.21. The values for the selectivity ratio in series [3], in series [5] and in series [7] were 4.43, 10.7 and 28.7, respectively.

As to `CO[C@@H]1C[C@@H](C[C@H]2CC[C@H](C)[C@H]([C@@H](C)C(=O)O)O2)O[C@]2(O[C@](C)([C@H]3CC[C@@](C)([C@@H]4O[C@@H]([C@H]5O[C@@](O)(CO)[C@H](C)C[C@@H]5C)C[C@@H]4C)O3)C[C@H]2C)[C@@H]1C` [NIGERICIN], the CC50 in series [4] (read-out: pCC50 (converted)) was 0.2 µM. Moreover, the values for the selectivity ratio in series [5] and in series [7] were above 16.3 and above 38.9, respectively.

Turning to `COc1ccc(C[C@H](N)C(=O)N[C@H]2[C@@H](O)[C@H](n3cnc4c(N(C)C)ncnc43)O[C@@H]2CO)cc1` [PUROMYCIN], the selectivity ratio in series [5] is 2.25; in series [7], below 1.
